# Assay outcomes (PubChem BioAssay)
# Rows were chosen to be rich in hits. Some 3% of all compounds tested hit in one or more screens of this group.
# PLCb3 inh: inhibitors of human phospholipase C beta3. hit rate 0.18% among 370,000. Q01970. inhibition, % at 12.2 µM. Purified PLC-beta3, fluorogenic substrate, fluorescence; in the data active = inhibition above about 11%;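 note: 0% = median of compound wells on plate and 100% = full blocker control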
# NRP1-CendR mod: modulators of CendR peptide binding to human neuropilin-1. FAM-RPARPAR peptide binding to NRP-1, fluorescence polarization. hit rate 0.85% among 360,000. O14786. inhibition, % at 25 µM;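 active = inhibition or corrected inhibition above about 18%, plus a signal ratio from 0.5 to 1.5, limit read from the data, passing the limit was not always enough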
# DDE Tn7 FP inh: inhibitors of Tn7 peptide binding to human fibrin DD(E); P02675; FP displacement of FITC-Tn7 peptide from fibrin DD(E); 0% = median of compound wells per plate; inhibition, % at 8.3 µM; hit rate 0.13% among 370,000; AID 720508;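 active = inhibition above the mean of compounds falling within the control limits plus 3 SD of them, cut at about 14% in these data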;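 note: 0% = plate median of compound wells and 100% = 10 µM Aha-Tn7 peptide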
#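 Assay system: Human clot-derived fibrin DD(E) complex | Buffer or medium: Tris/NaCl/CaCl2 buffer, pH 7.8 | Repeats: One replicate per compound | Benchmarks: Aha-Tn7 high control | Measure: % inhibition scaled between sample-field median and high-control FP | Schedule: 10 min plus 3 h, room temperature | Signal: Fluorescence polarization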
# PLCg1 inh: blocks human PLC-gamma1 enzyme activity; P19174; purified PLC-gamma1, fluorogenic substrate, fluorescence; inhibition, % at 12.2 µM; hit rate 0.84% among 370,000; AID 720700; in the data active = inhibition above about 9.5%
# KLK7 zymogen act: proKLK7 (human) activation, primary screen; P49862; purified proKLK7, EDANS-DABCYL substrate fluorescence; 100% is mature enzyme control, 0% vehicle; activation, % at 7 µM; hit rate 0.9% among 370,000; AID 652039;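 active = activation above the mean of all tested compounds plus 3 SD, computed per campaign excluding outliers beyond control limits, cut at about 13% in these data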
# Target sequence (P49862 whole entry, looked up): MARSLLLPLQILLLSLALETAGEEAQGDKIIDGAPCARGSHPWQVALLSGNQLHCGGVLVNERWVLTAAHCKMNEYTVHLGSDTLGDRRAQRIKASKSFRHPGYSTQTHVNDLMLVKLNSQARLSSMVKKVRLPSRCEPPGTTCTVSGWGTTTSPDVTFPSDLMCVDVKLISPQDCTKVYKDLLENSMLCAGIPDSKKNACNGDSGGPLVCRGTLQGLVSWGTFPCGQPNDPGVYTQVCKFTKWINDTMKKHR
# Tn6 DDE FP: disrupts Tn6 cyclic peptide binding to fibrin D-Dimer-E complex. P02675. Fibrin DD(E) TRITC-Tn6 fluorescence polarization displacement. inhibition, % at 8.3 µM. hit rate 0.21% among 370,000. AID 720509;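 active = inhibition above a per-campaign cutoff: mean of compounds within control limits plus 3 SD, cut at about 15% in these data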;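 note: 0% = median of all compound wells on the plate and 100% = blocking peptide control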
# The depositor's hits bear a star; nt = no result given.
SMILES,PLCb3 inh,NRP1-CendR mod,DDE Tn7 FP inh,PLCg1 inh,KLK7 zymogen act,Tn6 DDE FP
CCCCCCCN1CCC(=O)N([C@H](CO)CC(C)C)CC1,7.0,27.4*,7.7,2.1,-0.4,-3.2
CC(=O)Nc1nc(-c2ccc(-c3ccccc3)cc2)cs1,4.4,21.0*,-1.4,-0.2,0.0,6.2
COc1ccc(C(=O)/C=C(\C)Nc2ccc(NC(C)=O)cc2)cc1,-9.1,4.7,-1.8,2.7,-0.8,0.3
CC(=O)c1ccc(N2CCN(C(=O)/C=C/c3ccc(S(=O)(=O)N4CCOCC4)cc3)CC2)cc1,0.3,25.6*,0.9,6.2,0.0,-2.2
CCc1nn(CC(=O)NCCCN(CC)Cc2ccccc2)c(=O)c2cc3sccc3n12,2.8,-22.1,-2.9,10.6*,-0.4,0.6
Clc1ccc(-n2c(SCc3cccc4ccccc34)nnc2-c2cccnc2)cc1,1.4,nt,-3.1,2.8,0.4,-10.0
COc1ccc(C2=CN(Cc3ccccc3)C(c3ccccc3)CC2=O)cc1 (stereo unspecified),-30.9,20.7*,2.1,-16.5,0.3,1.8
CC(C)c1ccc(S(=O)(=O)N2CCN(C(=O)CN3C(=O)c4ccccc4C3=O)CC2)cc1,3.2,30.1*,-2.0,-0.3,-0.9,-0.7
CC(O)(c1cccnc1)c1nc(/C=C/c2ccccc2)cs1 (stereo unspecified),-2.1,25.5*,0.9,-2.8,0.1,0.8
O=C(NCc1cccs1)c1cc(-c2cccs2)on1,1.3,17.7,6.2,0.8,-0.6,91.4*
CC(=O)N(Cc1ccccc1)c1ccc(C(=O)O)cc1,8.4,-0.2,5.0,9.7*,0.4,1.9
Cc1cc(=O)[nH]c(Nc2ccc(Cl)cc2)n1,-3.6,22.5*,2.9,-2.4,-0.2,0.2
COC(=O)[C@]12C[C@H](CC(=O)NCc3cccc(C(F)(F)F)c3)C(=O)N(Cc3ccccc3)C1=C[C@H](COCc1ccccc1)O[C@@H]2C,4.7,nt,6.7,0.7,-0.2,6.8
CCCCCC(=O)NC1CCCCN(Cc2ccc(Cl)cc2)C1=O (stereo unspecified),0.2,nt,3.8,2.8,0.5,-3.9
CN(c1ccc(OCC(=O)Nc2ccc(S(N)(=O)=O)cc2)cc1)S(=O)(=O)c1ccc(F)cc1,-7.2,-3.2,-1.4,0.7,0.2,-6.9
O=C(NCC(=O)N1CCN(c2ccccc2)CC1)c1ccco1,-2.3,26.7*,-1.7,-2.3,0.4,-9.6
C=CC[C@@H](CC(=O)N[C@@H](CO)Cc1ccccc1)C(=O)N[C@H](COC(=O)[C@@H](CC=C)Cc1ccc(F)cc1)C(C)(C)C,3.5,-0.8,5.8,0.0,0.0,3.1
COC(=O)Cc1c(C)c2ccc(OCC(C)=O)c(C)c2oc1=O,-69.1,0.5,-4.5,-62.3,-0.2,-0.9
CCOC(=O)[C@@]12CCC3=C1N(CCC3)C(=O)[C@H](CC(=O)NCCCOC)C2,-0.2,nt,3.5,5.0,-0.1,-11.4
O=C(COc1ccc(Cl)cc1Br)N1CCN(c2ccccc2)CC1,3.7,33.9*,0.5,4.3,0.3,-4.6
Cc1ccc(C(NC(N)=O)c2ccccc2C)cc1 (stereo unspecified),0.5,9.5,-2.6,7.1,0.7,-6.1
Cc1ccc(NCCc2ccc(C)nc2)cc1,0.5,19.9*,5.9,-0.1,-0.1,-5.0
COC(=O)[C@]12CCCCC=C1N(Cc1ccc(OC)cc1)C(=O)[C@@H]2CC(=O)N1CCOCC1,0.3,nt,-3.1,0.4,0.5,-10.0
c1ccc(SCCN2CCN(c3ccccc3)CC2)cc1,-3.7,8.9,0.6,10.4*,0.2,0.2
CC(=O)Nc1sc(C)c(C)c1C(=O)OCC(=O)NCc1ccccc1,-4.7,6.7,-0.9,1.3,-0.6,-4.8
Oc1cc(NCCN2CCOCC2)cc2cccnc12,-51.8,29.3*,2.0,-38.6,1.1,2.5
COCCCNC(=O)C[C@H]1C[C@@]2(C(=O)OC)C(=C[C@H](C(C)(C)C)O[C@@H]2C)N(Cc2cccc3ccccc23)C1=O,4.6,nt,10.2,2.6,0.1,9.5
CC(C)(N[C@@H](Cc1ccccc1)C(=O)NCCc1c[nH]c2ccccc12)C(=O)NC1CCCCC1,2.3,nt,-2.5,3.0,nt,0.2
